Source: ChEMBL document CHEMBL3612059, “Synthesis of 1,2-benzisoxazole tethered 1,2,3-triazoles that exhibit anticancer activity in acute myeloid leukemia cell lines by inhibiting histone deacetylases, and inducing p21 and tubulin acetylation” (Bioorg Med Chem, 2015)
pIC50: −log10 of the molar value. Activity calls are given as the source filed them. The calls are words filed in the database; no cut-off is given here.

Legend:
MOLM-14 [1] = experiment: Induction of apoptosis in human MOLM14 cells assessed as late apoptotic cells at 5 uM after 72 hrs by Annexin V-FITC/propidium iodide staining-based flow cytometric analysis (reference value: 2%); type: functional
In short: (§1)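 100,000 cells per well treated with 2.5, 5.0 or 10 μM for 72 h. Washed in ice-cold Ca/Mg-free PBS, resuspended in 100 μl binding buffer, stained with 5 μl PI plus 3 μl annexin V-FITC for 15 min in the dark, then read immediately by flow cytometry. Quadrants scored as live, early apoptotic, late apoptotic and necrotic.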

MOLM-14 [2] = experiment: Induction of apoptosis in human MOLM14 cells assessed as necrotic cells at 10 uM after 72 hrs by Annexin V-FITC/propidium iodide staining-based flow cytometric analysis (reference value: 1%); type: functional; in short: as §1
MV4-11 [3] = experiment: Induction of apoptosis in human MV4-11 cells assessed as early apoptotic cells at 2.5 uM after 72 hrs by Annexin V-FITC/propidium iodide staining-based flow cytometric analysis (reference value: 7%); type: functional; in short: as §1
MV4-11 [4] = experiment: Induction of apoptosis in human MV4-11 cells assessed as necrotic cells at 2.5 uM after 72 hrs by Annexin V-FITC/propidium iodide staining-based flow cytometric analysis relative to control; type: functional
In short: (§2)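 MV4-11 cells (RPMI, 10 % FBS, 37 °C, 5 % CO2), 100,000 per well, exposed to PTB at 2.5, 5.0 or 10 μM for 72 h. Washed in ice-cold Ca/Mg-free PBS, stained with annexin V-FITC and PI in 1X binding buffer for 15 min in the dark, then read at once by flow cytometry. Necrotic cells are the annexin-negative/PI-positive quadrant.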

MV4-11 [5] = experiment: Induction of apoptosis in human MV4-11 cells assessed as necrotic cells at 5 uM after 72 hrs by Annexin V-FITC/propidium iodide staining-based flow cytometric analysis relative to control; type: functional; in short: as §2
MV4-11 [6] = experiment: Induction of apoptosis in human MV4-11 cells assessed as late apoptotic cells at 10 uM after 72 hrs by Annexin V-FITC/propidium iodide staining-based flow cytometric analysis (reference value: 2%); type: functional; in short: as §1
[7] = biological target: T1, Protein deacetylase HDAC6 (Homo sapiens) (UniProt Q9UBN7); experiment: Inhibition of HDAC6 in human MOLM14 cells assessed as increase in acetylation of tubulin at lysine 40 by Western blot analysis; type: cell-based; conditions: MOLM-14
T1 sequence (whole entry): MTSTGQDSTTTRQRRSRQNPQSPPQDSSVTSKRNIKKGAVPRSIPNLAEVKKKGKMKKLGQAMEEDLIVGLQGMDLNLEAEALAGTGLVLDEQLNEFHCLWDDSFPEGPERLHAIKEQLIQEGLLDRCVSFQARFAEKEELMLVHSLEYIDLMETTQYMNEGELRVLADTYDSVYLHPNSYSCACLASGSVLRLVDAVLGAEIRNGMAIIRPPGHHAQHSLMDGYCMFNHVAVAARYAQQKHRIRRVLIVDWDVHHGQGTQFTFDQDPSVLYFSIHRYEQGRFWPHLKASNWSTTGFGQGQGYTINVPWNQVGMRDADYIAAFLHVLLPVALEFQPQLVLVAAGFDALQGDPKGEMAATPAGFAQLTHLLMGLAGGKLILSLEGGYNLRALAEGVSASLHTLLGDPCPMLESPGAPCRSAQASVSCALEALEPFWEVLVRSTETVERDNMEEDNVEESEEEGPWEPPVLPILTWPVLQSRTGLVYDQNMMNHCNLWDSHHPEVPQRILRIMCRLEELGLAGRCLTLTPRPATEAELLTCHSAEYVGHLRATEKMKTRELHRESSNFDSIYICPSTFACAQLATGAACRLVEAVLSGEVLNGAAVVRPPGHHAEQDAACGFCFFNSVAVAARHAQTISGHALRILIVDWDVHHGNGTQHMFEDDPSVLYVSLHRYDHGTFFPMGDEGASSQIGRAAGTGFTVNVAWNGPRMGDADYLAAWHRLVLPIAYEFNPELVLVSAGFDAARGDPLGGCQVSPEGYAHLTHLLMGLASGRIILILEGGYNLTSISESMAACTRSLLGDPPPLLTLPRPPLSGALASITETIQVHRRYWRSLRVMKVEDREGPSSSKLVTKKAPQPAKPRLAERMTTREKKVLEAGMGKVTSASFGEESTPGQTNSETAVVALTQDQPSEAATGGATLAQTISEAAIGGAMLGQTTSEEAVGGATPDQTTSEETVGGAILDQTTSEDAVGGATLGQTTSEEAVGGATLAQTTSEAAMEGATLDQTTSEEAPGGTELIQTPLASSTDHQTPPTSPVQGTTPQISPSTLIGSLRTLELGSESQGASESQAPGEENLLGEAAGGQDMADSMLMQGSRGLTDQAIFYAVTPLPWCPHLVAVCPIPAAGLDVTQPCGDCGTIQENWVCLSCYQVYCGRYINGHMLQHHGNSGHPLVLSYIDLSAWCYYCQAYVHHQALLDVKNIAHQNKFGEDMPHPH

MV4-11 [8] = experiment: Cytotoxicity against human MV4-11 cells assessed as cell viability after 72 hrs by MTT assay; type: functional, cell-based; conditions: MV4-11, 72 h
In short: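 MV4-11 cells, 8,000/well, exposed for 72 h to […]. MTT added to 0.5 mg/ml final for 3 h at 37 °C, SDS-HCl solubilization, A570 read. Percent inhibition normalized to diluent controls. Three independent experiments in quadruplicate, mean ± SD.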

MOLM-14 [9] = experiment: Cytotoxicity against human MOLM14 cells assessed as cell viability measured at 96 hrs by MTT assay; type: functional, cell-based; conditions: MOLM-14, 96 h
In short: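 AML cells kept in RPMI with 10 % FBS and 1 % penicillin-streptomycin at 37 °C, 5 % CO₂, mycoplasma-screened. Seeded at 8,000 cells/well across a range of concentrations and read at several times up to 96 h. MTT added to 0.5 mg/ml final for 3 h at 37 °C, formazan dissolved in SDS-HCl, absorbance read at 570 nm. IC50 taken from the dose-response curves.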

[10] = Cytotoxicity against C57BL/6 mouse bone marrow cells assessed as cell viability at 5 to 10 uM measured up to 72 hrs by MTT assay; type: cell-based
In short: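 Total bone marrow from C57BL/6 mice cultured in IMDM with 20 % FBS, 10 ng/ml mouse IL-3, 10 ng/ml IL-6 and 50 ng/ml SCF. Exposed to 5 or 10 μM for up to 72 h. MTT added to 0.5 mg/ml for 3 h at 37 °C, formazan dissolved in SDS-HCl, A570 read. Three independent experiments, quadruplicate wells, mean ± SD.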

MOLM-14 [11] = experiment: Induction of apoptosis in human MOLM14 cells assessed as late apoptotic cells at 2.5 uM after 72 hrs by Annexin V-FITC/propidium iodide staining-based flow cytometric analysis (reference value: 2%); type: functional; in short: as §1
MOLM-13 (Homo sapiens) [12] = experiment: Induction of apoptosis in human MOLM13 cells assessed as late apoptotic cells at 2.5 uM after 72 hrs by Annexin V-FITC/propidium iodide staining-based flow cytometric analysis (reference value: 7%)
MOLM-13 (Homo sapiens) [13] = experiment: Induction of apoptosis in human MOLM13 cells assessed as early apoptotic cells at 10 uM after 72 hrs by Annexin V-FITC/propidium iodide staining-based flow cytometric analysis (reference value: 11%)

Q: Which Activity (MOLM-14 [1]) does the source give for `c1ccc(Oc2ccc(-c3cn(-c4noc5ccccc45)nn3)cc2)cc1` here?
A: Its Activity is 28%.

Q: What about the Activity (MOLM-14 [2]) of the same compound?
A: The Activity was 10%.

Q: What about the Activity (MV4-11 [3]) of the same compound?
A: The Activity was 9%.

Q: And the Activity (MV4-11 [4])?
A: The Activity was 2%.

Q: And the Activity (MV4-11 [5])?
A: The Activity was 3%.

Q: And the Activity (MV4-11 [6])?
A: Its Activity is 26%.

Q: And the inhibition [7]?
A: Its inhibition is “Active”.

Q: And the pIC50 (MV4-11 [8])?
A: The pIC50 was 5.70.

Q: And the pIC50 (MOLM-14 [9])?
A: The pIC50 was 5.70.

Q: What about the Activity [10] of the same compound?
A: The Activity was “Non-toxic”.

Q: And the Activity (MOLM-14 [11])?
A: Its Activity is 26%.

Q: And the Activity (MOLM-13 (Homo sapiens) [12])?
A: Its Activity is 20%.

Q: And the Activity (MOLM-13 (Homo sapiens) [13])?
A: The Activity was 28%.
